Experiments:
[1] = species on record: Canis familiaris; assay: Positive inotropic in the isolated papillary muscle of the dog.; format: functional, Canis lupus familiaris
How it was run: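 Right ventricular anterior papillary muscle with septum, from mongrel dogs (7–12 kg, pentobarbital 30 mg/kg iv). It was perfused at about 100 mmHg via the septal artery with blood from a heparinized donor dog and paced at 120/min (1 ms pulses, about 1.5× threshold). Isometric tension was recorded. Saline solutions were injected intra-arterially, with amrinone as reference. ED15 (15% rise in developed tension) was taken from log dose-response curves. Results are mean ± SEM (n = 7) or mean ± range (n = 2).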

[2] = system: Canis familiaris; assay: Inotropic activity determined by evaluating the % change in Diastolic Blood Pressure (DBP) at a dose of 10 ug/kg administered intravenously […]; format: functional, Canis lupus familiaris
How it was run: (§1)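 Mongrel dogs of either sex, 7–15 kg, anesthetized with sodium pentobarbital (30 mg/kg iv), open-chest, intubated and ventilated on room air. Compounds given intravenously. A femoral artery catheter with pressure transducer recorded SBP and DBP. dP/dtmax, right ventricular contractile force, cardiac output and heart rate were also recorded, as % change at each iv dose.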

[3] = system: Canis familiaris; assay: Inotropic activity determined by evaluating the % change in Cardiac out put (CO)at a dose of 30 ug/kg administered intravenously […]; format: functional, Canis lupus familiaris; how it was run: as §1
[4] = system: Canis familiaris; assay: Inotropic activity determined by evaluating the % change in contractile force (CF) of right ventricle at a dose of 10 ug/kg administered intravenously […]; format: functional, Canis lupus familiaris, Heart right ventricle; how it was run: as §1
[5] = system: Canis familiaris; assay: Inotropic activity determined by evaluating the % change in Systolic Blood Pressure (SBP) at a dose of 3 ug/kg administered intravenously […]; format: functional, Canis lupus familiaris, Muscle tissue; how it was run: as §1
[6] = system: Canis familiaris; assay: Inotropic activity determined by evaluating the % change in Heart Rate (HR) at a dose of 3 ug/kg administered intravenously […]; format: functional, Canis lupus familiaris; how it was run: as §1
[7] = system: Canis familiaris; assay: Inotropic activity determined by evaluating the % change in Heart Rate (HR) at a dose of 30 ug/kg administered intravenously […]; format: functional, Canis lupus familiaris; how it was run: as §1
[8] = system: Canis familiaris; assay: Inotropic activity determined by evaluating the % change in Diastolic Blood Pressure (DBP) at a dose of 30 ug/kg administered intravenously […]; format: functional, Canis lupus familiaris; how it was run: as §1
[9] = system: Canis familiaris; assay: Inotropic activity determined by evaluating the maximum rate of rise in left ventricular pressure at a dose of 30 ug/kg administered intravenously […]; format: functional, Canis lupus familiaris, Muscle tissue; how it was run: as §1
[10] = species on record: Canis familiaris; assay: Positive inotropic activity determined in the […](that produced 30% increase in dose- response curves [dP/dt(max)]); format: functional; details: Canis lupus familiaris
How it was run: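 In the anesthetized open-chest dog (mongrel, 7–15 kg, pentobarbital 30 mg/kg iv, ventilated on room air), compounds were given intravenously and LV dP/dtmax was recorded. The dose giving a 30% rise in dP/dtmax was read from the dose-response curves. Results are mean ± SEM (n = 3) or mean ± range (n = 2).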

[11] = system: Canis familiaris; assay: Inotropic activity determined by evaluating the % change in Heart Rate (HR) at a dose of 10 ug/kg administered intravenously […]; format: functional, Canis lupus familiaris; how it was run: as §1
[12] = system: Canis familiaris; assay: Inotropic activity determined by evaluating the maximum rate of rise in left ventricular pressure at a dose of 3 ug/kg administered intravenously […]; format: functional, Canis lupus familiaris, Muscle tissue; how it was run: as §1
[13] = system: Canis familiaris; assay: Inotropic activity determined by evaluating the % change in Cardiac out put (CO)at a dose of 10 ug/kg administered intravenously […]; format: functional, Canis lupus familiaris; how it was run: as §1
[14] = system: Canis familiaris; assay: Inotropic activity determined by evaluating the % change in Systolic Blood Pressure (SBP) at a dose of 10 ug/kg administered intravenously […]; format: functional, Canis lupus familiaris; how it was run: as §1
[15] = system: Canis familiaris; assay: Inotropic activity determined by evaluating the % change in contractile force (CF) of right ventricle at a dose of 30 ug/kg administered intravenously […]; format: functional, Canis lupus familiaris, Heart right ventricle; how it was run: as §1
[16] = system: Canis familiaris; assay: Inotropic activity determined by evaluating the % change in Systolic Blood Pressure (SBP) at a dose of 30 ug/kg administered intravenously […]; format: functional, Canis lupus familiaris, Muscle tissue; how it was run: as §1
[17] = system: Canis familiaris; assay: Inotropic activity determined by evaluating the % change in Cardiac out put (CO)at a dose of 3 ug/kg administered intravenously […]; format: functional, Canis lupus familiaris; how it was run: as §1
[18] = system: Canis familiaris; assay: Inotropic activity determined by evaluating the % change in contractile force (CF) of right ventricle at a dose of 3 ug/kg administered intravenously […]; format: functional, Canis lupus familiaris, Heart right ventricle; how it was run: as §1
[19] = system: Canis familiaris; assay: Inotropic activity determined by evaluating the maximum rate of rise in left ventricular pressure at a dose of 10 ug/kg administered intravenously […]; format: functional, Canis lupus familiaris, Muscle tissue; how it was run: as §1
[20] = system: Canis familiaris; assay: Inotropic activity determined by evaluating the % change in Diastolic Blood Pressure (DBP) at a dose of 3 ug/kg administered intravenously […]; format: functional, Canis lupus familiaris; how it was run: as §1
[21] = system: Canis familiaris; assay: Inotropic activity determined by evaluating the % change in Diastolic Blood Pressure (DBP) at a dose of 300 ug/kg administered intravenously […]; format: functional, Canis lupus familiaris; how it was run: as §1
[22] = system: Canis familiaris; assay: Inotropic activity determined by evaluating the % change in Diastolic Blood Pressure (DBP) at a dose of 1000 ug/kg administered intravenously […]; format: functional, Canis lupus familiaris; how it was run: as §1
[23] = system: Canis familiaris; assay: Inotropic activity determined by evaluating the % change in Systolic Blood Pressure (SBP) at a dose of 1000 ug/kg administered intravenously […]; format: functional, Canis lupus familiaris, Muscle tissue; how it was run: as §1
[24] = system: Canis familiaris; assay: Inotropic activity determined by evaluating the % change in Heart Rate (HR) at a dose of 1000 ug/kg administered intravenously […]; format: functional, Canis lupus familiaris; how it was run: as §1
[25] = system: Canis familiaris; assay: Inotropic activity determined by evaluating the maximum rate of rise in left ventricular pressure at a dose of 1000 ug/kg administered intravenously […]; format: functional, Canis lupus familiaris, Muscle tissue; how it was run: as §1
[26] = system: Canis familiaris; assay: Inotropic activity determined by evaluating the % change in Cardiac out put (CO)at a dose of 300 ug/kg administered intravenously […]; format: functional, Canis lupus familiaris; how it was run: as §1
[27] = system: Canis familiaris; assay: Inotropic activity determined by evaluating the % change in Cardiac out put (CO)at a dose of 1000 ug/kg administered intravenously […]; format: functional, Canis lupus familiaris; how it was run: as §1
[28] = system: Canis familiaris; assay: Inotropic activity determined by evaluating the maximum rate of rise in left ventricular pressure at a dose of 300 ug/kg administered intravenously […]; format: functional, Canis lupus familiaris, Muscle tissue; how it was run: as §1
[29] = system: Canis familiaris; assay: Inotropic activity determined by evaluating the % change in Systolic Blood Pressure (SBP) at a dose of 300 ug/kg administered intravenously […]; format: functional, Canis lupus familiaris, Muscle tissue; how it was run: as §1
[30] = system: Canis familiaris; assay: Inotropic activity determined by evaluating the % change in Heart Rate (HR) at a dose of 300 ug/kg administered intravenously […]; format: functional, Canis lupus familiaris, Muscle tissue; how it was run: as §1
[31] = system: Canis familiaris; assay: Inotropic activity determined by evaluating the % change in contractile force (CF) of right ventricle at a dose of 1000 ug/kg administered intravenously […]; format: functional, Canis lupus familiaris, Heart right ventricle; how it was run: as §1
[32] = system: Canis familiaris; assay: Inotropic activity determined by evaluating the % change in contractile force (CF) of right ventricle at a dose of 300 ug/kg administered intravenously […]; format: functional, Canis lupus familiaris, Heart right ventricle; how it was run: as §1
[33] = system: Canis familiaris; assay: Inotropic activity determined by evaluating the % change in Systolic Blood Pressure (SBP) at a dose of 100 ug/kg administered intravenously […]; format: functional, Canis lupus familiaris, Muscle tissue; how it was run: as §1
[34] = system: Canis familiaris; assay: Inotropic activity determined by evaluating the maximum rate of rise in left ventricular pressure at a dose of 100 ug/kg administered intravenously […]; format: functional, Canis lupus familiaris, Muscle tissue; how it was run: as §1
[35] = system: Canis familiaris; assay: Inotropic activity determined by evaluating the % change in Cardiac out put (CO)at a dose of 100 ug/kg administered intravenously […]; format: functional, Canis lupus familiaris; how it was run: as §1
[36] = system: Canis familiaris; assay: Inotropic activity determined by evaluating the % change in Heart Rate (HR) at a dose of 100 ug/kg administered intravenously […]; format: functional, Canis lupus familiaris; how it was run: as §1
[37] = system: Canis familiaris; assay: Inotropic activity determined by evaluating the % change in contractile force (CF) of right ventricle at a dose of 100 ug/kg administered intravenously […]; format: functional, Canis lupus familiaris, Heart right ventricle; how it was run: as §1
[38] = system: Canis familiaris; assay: Inotropic activity determined by evaluating the % change in Diastolic Blood Pressure (DBP) at a dose of 100 ug/kg administered intravenously […]; format: functional, Canis lupus familiaris; how it was run: as §1

| SMILES | ED15 [1] [µg] | ED30 [10] [mg/kg] | Change of DBP [21] [%] | Change of DBP [22] [%] | Change of SBP [23] [%] | Change of HR [24] [%] | dP/dt [25] [%] | Change of CO [26] [%] | Change of CO [27] [%] | dP/dt [28] [%] | Change of SBP [29] [%] | Change of HR [30] [%] | Change of CF [31] [%] | Change of CF [32] [%] | further results |
| --- | --- | --- | --- | --- | --- | --- | --- | --- | --- | --- | --- | --- | --- | --- | --- |
| Cl.O=C1CCC(c2ccc(Nc3ccncc3)cc2)=NN1 | 4.1 | 0.0085 | – | – | – | – | – | – | – | – | – | – | – | – | Change of DBP [2]: -22%; Change of CO [3]: 27.7%; Change of CF [4]: 56.4%; Change of SBP [5]: -7.9%; Change of HR [6]: 5.8%; Change of HR [7]: 17.4%; Change of DBP [8]: -32.9%; dP/dt [9]: 69.1%; Change of HR [11]: 9.9%; dP/dt [12]: 20.9%; Change of CO [13]: 17.2%; Change of SBP [14]: -16.1%; Change of CF [15]: 78.9%; Change of SBP [16]: -24.9%; Change of CO [17]: 12.6%; Change of CF [18]: 34.4%; dP/dt [19]: 37.3%; Change of DBP [20]: -10.9% |
| CCc1cc(O)nnc1-c1ccc(Nc2ccncc2)cc1.Cl | >300 | > 1 | -0.9 | -9.3 | -5 | -2.9 | -0.9 | 3.9 | 8.6 | 1 | 0.4 | -0.1 | 4.2 | 2.8 | – |
| Nc1cc(-c2ccncc2)c[nH]c1=O [INAMRINONE] | 200 | 0.472 | -4.1 | -14.1 | -5.5 | 8.1 | 54.8 | 15.6 | 36.5 | 22.3 | -2.7 | 3.8 | 79.7 | 22.4 | Change of SBP [33]: -5%; dP/dt [34]: 6.7%; Change of CO [35]: 1.9%; Change of HR [36]: 1.2%; Change of CF [37]: 6.5%; Change of DBP [38]: -4.7% |

Source: ChEMBL document CHEMBL1123853, “A novel class of cardiotonics. Synthesis and pharmacological properties of [4-(substituted-amino)phenyl]pyridazinones and related derivatives” (1987)
